Screening data from PubChem.
Sampled rows, rich in hits. Any-hit rate of the full collection: about 6.4%.
tolC growth inh: E. coli tolC mutant growth inhibition; hit rate 2.2% among 65,000; E. coli BW25113 tolC mutant growth, OD615; growth inhibition, % at 10 µM (by protocol); AID 573;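 active = growth inhibition at or above a cutoff equal to the mean over every tested compound plus 3 SD, cut at about 60% in these data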;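 also: growth measured after 20 h incubation at 37 °C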
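Material: E. coli BW25113 ΔtolC::kan, tolC deletion mutant strain. Measure: percent growth inhibition. Schedule: 37 °C, 20 h exposure. Doses: single-point testing at 10 µM. Signal: A615 absorbance measurement. Buffer or medium: kanamycin-containing LB broth (50 µg/mL).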
HUVEC prolif 384: inhibitors of human endothelial cell proliferation; HUVEC proliferation, CellTiter-Glo luminescence, 72 h; stronger effect = lower value; viability, % at 10 µM (by protocol); hit rate 1.1% among 86,000;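 active = viability at or below 30%; inactive = viability above 30%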;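 also: 100% = median luminescence of DMSO-only cell control wells on each plate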
H69AR growth 86K: blocks growth of human H69AR lung tumor cells. H69AR lung tumor viability, ATP luminescence, 72 h; stronger effect = lower value. viability, % at 10 µM. hit rate 6% among 85,000;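 active = viability at or below 40%; inactive = viability above 40%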;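 also: multidrug resistant small cell line overexpressing MRP-1 efflux transporter; 100% = mean luminescence of untreated control wells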
Fibroblast inh: blocks proliferation of human lung fibroblasts. LL 47 human lung fibroblast viability, ATP luminescence; stronger effect = lower value. viability, % at 10 µM. hit rate 1.1% among 85,000;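 active = viability at or below 50% in the single dose screen; inactive = viability above 50%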;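 also: compound exposure lasted 72 h before the ATP readout; 100% = median luminescence of untreated cell-only wells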
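material = human LL 47 lung fibroblast cells | dosing = compounds added from tenfold dosing solution, 0.1% DMSO final | timing = overnight cell rest, 72 h compound treatment at 37 °C | measured by = CellTiter-Glo luminescence measuring cellular ATP | evaluation = % viability versus median cells-only luminescence | control set = cell-only wells, no compound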
Jurkat tox 60K: cytotoxic compounds reducing Jurkat cell viability; Jurkat E6.1 viability, ATP luminescence, 48 h; inhibition, % at 4 µM; hit rate 1.2% among 56,000;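 active = inhibition above the mean inhibition of all tested compounds plus 3 SD, cut at about 28% in these data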
Ecoli WT expand: blocks growth of wild type E. coli BW25113. OD600 absorbance. growth inhibition, % at 100 µM. hit rate 0.15% among 98,000;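 active = growth inhibition above about 50% at one test dose, limit read from the data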;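 also: growth measured after 20 h incubation at 37 °C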
Active calls of the source: *; · = no result shown.

SMILES | tolC growth inh | HUVEC prolif 384 | H69AR growth 86K | Fibroblast inh | Jurkat tox 60K | Ecoli WT expand
O=c1/c(=C\c2cccn2-c2ccccc2)sc2nc3ccccc3n12 | 12.7 | 58.8 | 28.5* | 100.2 | · | 4.0
CN1CCN(CCC(=O)N2c3ccccc3Sc3ccc(C(F)(F)F)cc32)CC1 | · | 85.0 | 85.1 | 90.9 | · | 4.0
CCCCC(CC)Cn1c2nc3ccccc3nc2c2c(=N)oc(C)nc21 (stereo not drawn) | 0.9 | 2.5* | 90.4 | 75.0 | · | -3.0
O=C(Nc1ccc2snnc2c1)N1CCN(c2ccccc2)CC1 | 22.5 | 112.8 | 79.8 | 99.3 | · | ·
CCCN(CCC)S(=O)(=O)c1ccc(C(=O)Nc2nnc(CSC)o2)cc1 | 98.8* | 61.1 | 32.0* | 83.8 | 20.6 | 6.0
COc1ccc(CNC(=O)CSc2nnc(Cn3nnc4ccccc43)n2C)cc1 | · | 96.1 | 119.2 | 101.0 | · | 4.0
Clc1ccc(OCCN2CCN(c3ncnc4sccc34)CC2)cc1 | 94.5* | · | · | · | 44.1* | 5.0
Cc1csc(NC(=O)CSc2ncnc3c2cnn3-c2ccccc2Cl)n1 | 61.0* | 101.4 | 65.0 | 87.1 | 6.0 | 2.0
CCOc1ccc(-c2nc(N)ncc2-c2ccccc2)c(O)c1 | 34.3 | 114.2 | 28.0* | 92.6 | 3.4 | 2.0
Cc1ccc(N2CCN(C(=O)c3ccccc3Br)CC2)c(C)c1 | 40.3 | 97.4 | 94.1 | 99.8 | -0.4 | -2.0
CCN(c1ccc(NC(=O)COC(=O)c2ccc(S(=O)(=O)N3CCCC3)cc2)cc1)C(C)C | · | · | · | · | · | -3.0
COC(=O)c1cc(CSc2nc3ccc(C)cc3[nH]2)oc1C | 73.2* | 68.8 | 84.8 | 102.2 | · | ·
O=S(=O)(c1ccccc1)N1CCN(Cc2ccccc2C(F)(F)F)CC1 | 63.7* | 90.2 | 103.7 | 97.2 | 1.1 | -4.0
COc1ccc(N/N=C(\C=N\O)C(=O)c2ccc(OC)cc2)cc1 | · | 37.9* | 26.2* | 53.1 | · | -5.0
c1ccc(-n2nnnc2Oc2cccc3cccnc23)cc1 | 91.4* | 78.6 | 36.1* | 89.6 | 14.0 | 1.0
CCCOc1ccc2nc(NC(=O)OC)[nH]c2c1 | -2.1 | 33.4 | 30.8* | 49.5* | · | ·
C/C(=N/NC(=O)c1cc2ccccc2cc1O)C1C(=O)c2ccccc2C1=O | · | 62.7 | 35.9* | 74.8 | · | -1.0
COc1ccc(C2(C(F)(F)F)NC(=O)N(C)C(=O)N2C)cc1 (stereo not drawn) | -2.8 | 97.9 | 99.4 | 92.4 | · | 10.0
CCCCN(CC)S(=O)(=O)c1ccc(C(=O)Nc2nnc(CSC)o2)cc1 | 98.5* | · | · | · | 88.3* | 12.0
C=CCOC(=O)C1=C(C)OC(N)=C(C#N)C1c1c(C)nn(-c2ccccc2)c1Cl (stereo not drawn) | 17.2 | 84.5 | 28.7* | 90.8 | 2.4 | 5.0
CCOC(=O)c1cnc(-n2nc(C)cc2C)nc1NC | 56.3 | 113.1 | 95.1 | 103.5 | -0.2 | 12.0
COCCCn1c(SCC(=O)Nc2nc3ccccc3s2)nnc1-c1ccoc1C | · | 87.8 | 83.4 | 103.6 | · | ·
CC(=O)Nc1ccc(NC(=O)/C(Cl)=C/c2ccccc2)cc1 | · | · | · | · | · | -8.0
C/C=C/CSc1nc2c(c(=O)[nH]c(=O)n2C)n1Cc1ccc(C)cc1 | 5.3 | 81.2 | 18.4* | 94.3 | 6.5 | -1.0
Cc1ccc(S(=O)(=O)Oc2ccc3c(c2)O/C(=C\c2cccnc2)C3=O)cc1 | · | 98.9 | 24.6* | 96.5 | · | -5.0
SMILES | tolC growth inh | HUVEC prolif 384 | H69AR growth 86K | Fibroblast inh | Jurkat tox 60K | Ecoli WT expand
Oc1ccccc1-c1nc(NCC2CCCO2)c2ccccc2n1 (stereo not drawn) | 66.0* | 54.5 | 35.5* | 79.3 | 5.3 | -5.0
Cc1ccccc1Cn1cc(NC(=O)c2nc3ncccn3n2)cn1 | · | 76.7 | 92.9 | 96.4 | · | -2.0
CCOc1ccccc1NC(=O)Cn1cnc2c(cnn2-c2ccc(C)c(C)c2)c1=O | -31.9 | 102.5 | 95.3 | · | 8.0 | -14.0
CC(=O)N1CCC(N(C(=O)Nc2c(F)cccc2F)C(C)C)CC1 | · | 107.0 | 103.9 | 94.5 | · | -4.0
COc1cc2c(O)c3c(c(-c4ccc5c(c4)OCO5)c2cc1OC)C(=O)OC3 | 13.0 | 2.6* | 3.6* | 11.4* | 60.5* | -15.0
Cc1ccc2nc(NCc3ccccc3)[nH]c2c1 | 13.7 | 42.6 | 22.3* | 52.9 | · | 29.0
COc1ccc(S(=O)(=O)C(C#N)c2nc3ccccc3nc2N2CCCC(C)C2)cc1 (stereo not drawn) | 68.1* | 76.3 | 90.5 | 92.4 | -4.5 | -5.0
Cc1ccc(S(=O)(=O)n2nc(-c3ccc(Cl)cc3)nc2NCc2ccco2)cc1 | 14.2 | 79.1 | 76.4 | 91.7 | 14.3 | -17.0
Cc1ccccc1-n1ncc2c(SCC(=O)NCc3cccs3)ncnc21 | 3.8 | 66.3 | 28.0* | 78.8 | 39.9* | -7.0
Cc1nc2ccc(S(=O)(=O)c3ccc4nc(C)[nH]c4c3)cc2[nH]1 | · | · | · | · | · | 8.0
CC(NC(=O)OCc1ccccc1)C(=O)N1CC(O)CC1C(=O)O (stereo not drawn) | -18.4 | 101.7 | 94.1 | 99.0 | 4.4 | -5.0
Cc1cccn2c(=O)c3cc(C(=O)N4CCc5ccccc54)n(C)c3nc12 | -2.2 | 60.0 | 25.3* | 91.0 | -2.6 | ·
COc1ccc(-c2cc(C(=O)Nc3c(C)nn(Cc4ccccc4Cl)c3C)no2)cc1 | 1.0 | 88.1 | 32.8* | 90.0 | · | -4.0
CCCCCNC(=O)c1ccc2c(=O)[nH]c3c(C(=O)NCC4CCCO4)sc(=S)n3c2c1 (stereo not drawn) | 100.0* | 63.1 | 87.2 | 96.3 | 9.2 | -5.0
CCn1c(SCc2c(Cl)cccc2Cl)nnc1-c1nn(-c2ccccc2)ccc1=O | · | · | · | · | · | 17.0
C=CCNc1nc2ccccc2nc1NS(=O)(=O)c1cccs1 | 30.2 | 95.0 | 98.7 | 97.1 | -0.3 | 7.0
Cc1ccc(Cn2ccc(NC(=O)c3noc4c3CCc3ccccc3-4)n2)cc1 | · | 81.0 | 103.2 | 103.5 | · | -8.0
COc1ccc(C2=C(O)C(C)N(c3ccccc3)C2=N)cc1OC (stereo not drawn) | -9.9 | 97.7 | 90.1 | 101.3 | -2.8 | 3.0
CCc1nc(SCC(=O)Nc2nccs2)c2oc3ccccc3c2n1 | 11.0 | 69.3 | 13.2* | 76.0 | 13.7 | -2.0
CCCn1nnc(NC(=O)COc2ccc(C3CCCCC3)cc2)n1 | 100.0* | 94.1 | 97.7 | 97.6 | -3.1 | 2.0
Cc1ccc(-n2sc3ccccc3c2=O)cc1S(=O)(=O)N1CCCCC1 | 32.8 | 74.4 | 1.5* | 49.0* | 12.5 | -13.0
CCOC(=O)c1cc(CC)sc1NC(=O)c1cc(OC)c(OC)c(OC)c1 | · | 99.0 | 91.4 | 90.7 | · | -8.0
Cc1cc(N2CCC(C)CC2)n2ncc(-c3ccccc3)c2n1 | 53.5 | 89.3 | 52.9 | 86.4 | -2.3 | -20.0
COc1cccc(/C=N/n2nnc3c(cnn3-c3ccccc3)c2=O)c1 | · | · | · | · | · | 4.0
COc1ccccc1N1CCN(c2nc3ccccn3c(=O)c2C=O)CC1 | · | · | · | · | · | 3.0
COc1ccc2[nH]c3c(N4CCN(Cc5ccc6c(c5)OCO6)CC4)ncnc3c2c1 | 6.5 | 54.1 | 48.6 | 89.5 | · | -5.0
Cc1ccc(-c2nnn(CC(=O)N(c3ccccc3F)C(C(=O)NCC3CCCO3)c3c[nH]c4ccccc34)n2)cc1 (stereo not drawn) | · | · | · | · | · | -2.0
CCOC(=O)N1CCN(C(=O)c2ccc(Cl)c(S(=O)(=O)Nc3ccccc3)c2)CC1 | 3.2 | 95.1 | 31.6* | 103.5 | 10.6 | 1.0
CCN(c1ccccc1)S(=O)(=O)c1ccc(OC)c(OC)c1 | · | 119.3 | 104.7 | 91.0 | · | -3.0
